Screens (PubChem BioAssay)
RAD52 anneal inh: RAD52 DNA annealing inhibitors, primary screen, biochemical, FRET, single point, set 2; DNA repair protein RAD52 homolog (Homo sapiens), P43351; recombinant RAD52 DNA annealing, FRET fluorescence; inhibition, % at 18.7 µM; hit rate 0.46% among 360,000; AID 651710, 2012;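 active means every replicate showing at least 50% inhibition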
Apaf1 inhib: inhibitors of human Apaf-1 apoptosome, primary screen, biochemical, DEVD-Rh110 fluorescence, uHTS | Apoptotic protease-activating factor 1 (Homo sapiens), O14727 | reconstituted apoptosome caspase-3 activity | inhibition, % at 20 µM | hit rate 0.71% among 330,000; active means inhibition of at least 40% at 20 µM
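Material: cell-free apoptosome with Apaf-1, procaspase-3 and caspase-9; Buffer or medium: Hepes pH 7.5 with detergent and BSA; Reagent: cytochrome c trigger plus (Z-DEVD)2-Rh110 caspase-3 substrate; Times: compound with Apaf-1, dATP, procaspase-3 30 min, then 50 min reaction, room temperature; Technique: Rh110 fluorescence intensity.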
RAD54 inh: inhibitors of human RAD54 branch migration, primary screen, biochemical, fluorescence, single point. RAD54 Holliday junction branch migration, FAM/BHQ fluorescence. inhibition, % at 10.4 µM. hit rate 0.14% among 360,000;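 active means mean normalized replicate activity at least 40 and at least half of replicates scoring 40 or more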;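 further: inhibitors cause a drop in the FAM fluorescence signal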
Target sequence (Q92698 whole entry, looked up): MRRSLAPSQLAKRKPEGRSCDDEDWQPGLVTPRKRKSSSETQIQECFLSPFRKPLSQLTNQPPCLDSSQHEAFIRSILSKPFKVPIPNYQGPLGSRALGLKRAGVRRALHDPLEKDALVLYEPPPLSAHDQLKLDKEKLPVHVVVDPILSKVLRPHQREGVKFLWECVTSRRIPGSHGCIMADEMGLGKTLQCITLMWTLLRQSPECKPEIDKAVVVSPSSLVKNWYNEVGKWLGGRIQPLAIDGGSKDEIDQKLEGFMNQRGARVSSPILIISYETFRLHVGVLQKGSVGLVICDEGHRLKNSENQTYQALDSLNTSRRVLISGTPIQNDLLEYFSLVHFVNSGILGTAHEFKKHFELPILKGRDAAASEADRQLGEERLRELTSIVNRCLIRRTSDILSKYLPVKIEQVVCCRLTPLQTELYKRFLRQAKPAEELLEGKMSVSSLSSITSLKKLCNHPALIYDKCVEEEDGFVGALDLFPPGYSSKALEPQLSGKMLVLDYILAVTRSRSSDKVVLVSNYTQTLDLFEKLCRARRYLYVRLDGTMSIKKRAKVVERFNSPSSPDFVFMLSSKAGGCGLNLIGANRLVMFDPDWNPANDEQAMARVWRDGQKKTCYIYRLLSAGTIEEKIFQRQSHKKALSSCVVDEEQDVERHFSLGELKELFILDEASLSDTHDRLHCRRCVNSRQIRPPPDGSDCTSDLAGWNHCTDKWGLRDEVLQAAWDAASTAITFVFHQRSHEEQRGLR
FID counter: compounds displacing fluorescent DNA intercalator, primary screen, artefact control for HCV NS3 helicase inhibitor project, biochemical, FID fluorescence. DNA fluorescent intercalator displacement. inhibition, % at 7.9 µM. hit rate 0.17% among 290,000; in the data active means inhibition above about 37%;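 further: higher means more ethidium bromide displaced from hairpin DNA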
UBC13 inh: UBC13 polyubiquitin chain formation inhibitors, primary screen, biochemical, TR-FRET, uHTS; Ubiquitin-conjugating enzyme E2 N (Homo sapiens), P61088; inhibition, % at 20 µM; hit rate 0.47% among 330,000; AID 485273, 2010; in the data active means inhibition above about 45%, passing the limit was not always enough
Neddyl block: inhibitors of cullin neddylation, primary screen, biochemical, TR-FRET, uHTS, NAE and Ubc12; hit rate 0.58% among 360,000; calls only at 25 µM; in the data active means inhibition above about 36%
Each line names hits and unclear results; the compound was inactive in the other large screens; ! = a repeat was not active. Sampled rows, rich in hits. Any-hit rate of the full collection: about 1.6%.

C[C@@H]1CCCCO[C@@H](CN(C)S(=O)(=O)c2ccc(Cl)cc2)[C@H](C)CN([C@@H](C)CO)C(=O)c2cc(NC(=O)CCCN(C)C)ccc2O1	none (no result: Apaf1 inhib, FID counter, UBC13 inh, Neddyl block)
O=C1Nc2ccccc2N2CCCC12 (stereo not given)	Apaf1 inhib 78 (no result: RAD52 anneal inh, RAD54 inh, Neddyl block)
Cc1c(NC(=O)CC#N)c(=O)n(-c2ccccc2)n1C	none (no result: Apaf1 inhib, FID counter, UBC13 inh, Neddyl block)
Cc1cccn2c(=O)c3cc(C(=O)NCCN4CCOCC4)c(=N)n(CCc4ccccc4)c3nc12	none (not shown: RAD52 anneal inh, Neddyl block)
COc1ccc(CC(=O)Nc2cccc(-c3cn4ccccc4n3)c2)cc1	none (no result: RAD54 inh)
CCCCCNC(=O)C(C1CC1)n1c(=O)c(-c2ccccc2)nc2ccccc21 (stereo not given)	Neddyl block active (not shown: Apaf1 inhib, RAD54 inh, FID counter, UBC13 inh)
O=C(C[C@H]1CC[C@H](NC(=O)Nc2ccc(F)cc2)[C@H](CO)O1)NCc1ccccn1	none (no result: Apaf1 inhib, FID counter, UBC13 inh, Neddyl block)
CO[C@H]1CN(C)C(=O)c2cc(NC(=O)C3CCC3)ccc2OC[C@H](C)NC[C@@H]1C	none (no result: Apaf1 inhib, FID counter, UBC13 inh, Neddyl block)
CC(C)[C@@H](CO)NC(=O)[C@H]1[C@@H](c2ccccc2)N(c2ccccc2)O[C@@H]1C	none (no result: Apaf1 inhib, RAD54 inh, FID counter, UBC13 inh, Neddyl block)
O=C(N/N=C/c1ccc(N2CCOCC2)cc1)c1ccc(NS(=O)(=O)c2cccs2)cc1	none (not shown: Neddyl block)
C[C@@H]1CCCCO[C@@H](CN(C)S(C)(=O)=O)[C@H](C)CN([C@@H](C)CO)C(=O)c2cc(NC(=O)Cc3ccccc3)ccc2O1	none (no result: Apaf1 inhib, FID counter, UBC13 inh, Neddyl block)
C[C@H](CO)N1C[C@H](C)[C@H](CN(C)S(=O)(=O)c2ccc(Cl)cc2)OCCCC[C@H](C)Oc2ccc(NS(=O)(=O)c3ccc(Cl)cc3)cc2C1=O	none (no result: RAD52 anneal inh, Apaf1 inhib, FID counter, UBC13 inh, Neddyl block)
C[C@@H]1CN([C@H](C)CO)C(=O)c2cc(/C=C/c3ccccc3)cnc2O[C@H]1CN(C)S(=O)(=O)c1ccc(F)cc1	none (no result: Apaf1 inhib, FID counter, UBC13 inh, Neddyl block)
Cc1ccc(C(=O)N/C(=C\c2ccc(-c3ccc(Br)cc3)o2)C(=O)NCCCN(C)C)cc1	UBC13 inh 72, Neddyl block active (no result: RAD54 inh)
O=C1Nc2ccccc2N(C(=O)c2c(F)cccc2F)C1c1nc2ccccc2[nH]1 (stereo not given)	Neddyl block active (no result: Apaf1 inhib, RAD54 inh, FID counter, UBC13 inh)
COc1ccc(C#Cc2ccc([C@@H]3[C@@H](CO)N4CCCCN(C)C[C@H]34)cc2)cc1	none (no result: Apaf1 inhib, FID counter, UBC13 inh, Neddyl block)
COc1ccc(C#Cc2ccc([C@@H]3[C@H](CO)N4CCCCN(C)C[C@@H]34)cc2)cc1	RAD52 anneal inh 63 (no result: Apaf1 inhib, FID counter, UBC13 inh, Neddyl block)
CC(C)(C)NC(=O)C(c1ccncc1)n1c(=O)c(-c2ccccc2)nc2ccccc21 (stereo not given)	Neddyl block active (not shown: Apaf1 inhib, RAD54 inh, FID counter, UBC13 inh)
CCOc1cc(CNC(C)(C)CO)cc(Br)c1OCc1ccc(Cl)cc1Cl	FID counter 38 (no result: RAD52 anneal inh)
Cc1cc(N=Nc2ccc(C)c(N=Nc3cc(C)c(N)cc3N)c2)c(N)cc1N	RAD52 anneal inh 80, RAD54 inh 101
COc1ccccc1-c1c(C)nn2c(N3CCC(C)CC3)cc(C)nc12	Neddyl block active (not shown: RAD54 inh)
O=C(NCc1ccccc1)c1cc(-c2ccncc2)nc2ccccc12	none
Cc1c(C(=O)NCC2CCCO2)oc2ccc3c(c12)C(=O)CC(C)(C)O3 (stereo not given)	Neddyl block active (not shown: RAD52 anneal inh)
C/C(=N\NC(=O)c1ccc(NS(=O)(=O)c2cccs2)cc1)c1ccc(O)cc1O	Neddyl block active
O=C(C[C@@H]1C=C[C@@H](NC(=O)c2ccccc2)[C@@H](CO)O1)Nc1ccc(-c2ccccc2)cc1	none (no result: Apaf1 inhib, FID counter, UBC13 inh, Neddyl block)
COc1ccc(C(=O)c2ccc3oc(-c4ccc(OC)cc4)c(C#CCCO)c3c2)cc1	none (no result: FID counter)
CC(=O)NC[C@H]1[C@@H](c2ccc(C3=CCCC3)cc2)[C@@H](CO)N1C(=O)CN(C)C	none (no result: Apaf1 inhib, RAD54 inh, FID counter, UBC13 inh, Neddyl block)
Cc1cc(N2CCN(C)CC2)nc2ccc(NC(=O)c3ccc4c(c3)OCO4)cc12	none (no result: RAD52 anneal inh)
O=C(Nc1ccccc1)N[C@@H]1CC[C@@H](CCNC(=O)c2ccccc2F)O[C@H]1CO	none (no result: Apaf1 inhib, FID counter, UBC13 inh, Neddyl block)
Cc1ccc(S(=O)(=O)N(C)C[C@@H]2OCCCC[C@@H](C)Oc3ccc(NC(=O)CCCN(C)C)cc3C(=O)N([C@@H](C)CO)C[C@@H]2C)cc1	none (no result: Apaf1 inhib, FID counter, UBC13 inh, Neddyl block)
CC(C)c1cc(NCCCN2CCOCC2)n2c(nc3ccccc32)c1C#N	none (not shown: Neddyl block)
CN(C)C(=O)c1ccc(NC(=O)c2cc(-c3ccco3)nc3ccccc23)cc1	Neddyl block active
Cc1nc2c3cc(Cl)ccc3n(CCN3CCCCC3)c2s1	FID counter 39 (no result: RAD52 anneal inh)
Cc1ccc(NC(=O)c2ccc(NCCCN3CCC(C)CC3)c([N+](=O)[O-])c2)cc1F	FID counter 41 (no result: RAD54 inh)
CO[C@H]1CN(C)C(=O)c2cc(NC(C)=O)ccc2OC[C@@H](C)N(C(=O)C2CCCCC2)C[C@@H]1C	none (no result: Apaf1 inhib, FID counter, UBC13 inh, Neddyl block)
COc1cccc(-c2ccc(C3[C@H]4CNC[C@@H]3N4C(=O)Nc3ccccc3Cl)cc2)c1 (stereo not given in full)	RAD52 anneal inh 51! (no result: Apaf1 inhib, RAD54 inh, FID counter, UBC13 inh, Neddyl block)
COc1cccc(-c2ccc([C@H]3[C@@H](CO)N4C(=O)CN(C(=O)c5cccnc5)C[C@H]34)cc2)c1	none (no result: Apaf1 inhib, RAD54 inh, FID counter, UBC13 inh, Neddyl block)
C[C@H](CO)N1C[C@H](C)[C@H](CN(C)CC2CC2)OCCCC[C@H](C)Oc2ccc(NC(=O)Nc3ccc(C(F)(F)F)cc3)cc2C1=O	RAD52 anneal inh 54 (no result: Apaf1 inhib, RAD54 inh, FID counter, UBC13 inh, Neddyl block)
COc1cccc(Nc2ccc(C(=O)O)cc2N)c1	Neddyl block active
Nc1ccc(C#Cc2ccc3oc4ccccc4c(=O)c3c2)cc1	none (no result: FID counter)
C[C@@H]1CN([C@@H](C)CO)C(=O)c2cc(-c3cccc(C#N)c3)cnc2O[C@H]1CN(C)C(=O)c1cnccn1	none (no result: Apaf1 inhib, FID counter, UBC13 inh, Neddyl block)
COc1ccc(C#Cc2ccc([C@H]3[C@@H](CO)N4CCCCN(C)C[C@H]34)cc2)cc1	RAD52 anneal inh 80 (no result: Apaf1 inhib, FID counter, UBC13 inh, Neddyl block)
